Published values collected from several papers.
Compare with care: the assays were run in different laboratories.

| SMILES | system | setting | concentration |
| --- | --- | --- | --- |
| CC(C)Cc1nn(C)c(=O)c2c(SCCCO)n(Cc3cccc4ccccc34)cc12 | mouse, brain | intraperitoneal, 20 mg/kg, 7 days | 0 nM |
| O=C(O)C1CCN(c2ncc(-c3ccc4c(c3)OCCCO4)s2)CC1 | male Swiss mouse, plasma | oral, 30 mg/kg, 15 min, single dose | 15000 ng/mL |
| CC(C)(Nc1nc(-c2ccccn2)nc2ccccc12)c1ccccn1 | female BALB/c mouse, plasma | oral, 50 mg/kg, 24 h | 79 ng/mL |
| O=c1nc(N2CCN(CC3CCCCC3)CC2)sc2c([N+](=O)[O-])cc(C(F)(F)F)cc12 | CD-1 mouse, plasma | intravenous, 10 mg/kg, 8 h | 44.4 ng/mL |
| CC(C)CN(C[C@@H](O)[C@H](Cc1ccccc1)NC(=O)O[C@H]1CO[C@H]2OCC[C@H]21)S(=O)(=O)c1ccc(N)cc1 | BALB/c mouse, brain | intravenous, 25 mg/kg, 6 h | 1.85 ng/g |
| O=S(=O)(c1ccc(-c2ccc3nccc(Nc4ccncn4)c3c2)cc1)N1CCOCC1 | female BALB/c mouse, plasma | intraperitoneal, 10 mg/kg, 4 h | 1350 ng/mL |
| CC(C)Oc1cccc(-c2cnc(N3CCC(C(N)=O)CC3)s2)c1 | male Swiss mouse, plasma | oral, 30 mg/kg, 0 h, single dose | 0 nM |
| c1ccc(-c2nc(N3CCC(c4ccccn4)C3)c3ccccc3n2)nc1 (centres unmarked) | female BALB/c mouse, plasma | oral, 50 mg/kg, 4 h | 826 ng/mL |
